For one data set, the system named is NSCLC cell line H460. The data set can be described thus: SRB cytotoxicity assay in NSCLC cell line H460. It counts as cell-based. To be noted: for cytoselective anti-cancer effects in H460 and H460TaxR cells (in words): single concentration 10 µM, SRB, H460 and H460TaxR versus NHFB. The procedure, abridged:
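Sulforhodamine B (SRB) viability assay in H460 cells, run alongside drug-resistant H460TaxR and normal human fibroblasts (NHFB). The initial screen used a single test-compound concentration of 10 µM. DMSO served as the negative control, and viability in DMSO was set to 100%. Selected compounds were also tested across a range of doses in H460 and H460TaxR to give dose-dependent cytotoxicity.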
(In general: The SRB assay estimates cell density from bound dye.)

The nature of data set [1]: high throughput aqueous solubility assay. It counts as physicochemical. To be noted: for aqueous solubility (in words): comparison within libraries.
For data set [2], the system named is normal human fibroblasts (NHFB). The data set is described as follows: SRB cytotoxicity assay in normal human fibroblasts. It counts as cell-based. The conditions noted are these: Fibroblast, read-out: EC50 NHFB.

SMILES strings stand for the structures.

Broadly, the EC50 is the concentration at which the effect is half-maximal.

As to `CN(C)c1ccc(/C=C2/SC(N(C)c3ccccc3)=NC2=O)cc1` [Compound 31], in the data set with NSCLC cell line H460 (H460 and H460TaxR, compared to compound 1), the “improvement in anti-cancer activity (EC50)” value worked out at 10 fold. Also, the “cytoselective anti-cancer effects in H460 and H460TaxR cells (in words)” value (from here on “cytoselective anti-cancer effects”) with NSCLC cell line H460 is “potent cytoselective anti-cancer activity”. Also, the “improvement in aqueous solubility” value in data set [1] (compared to compound 1) was 5 fold.

`CN(C1=NC(=O)/C(=C\c2ccc(N3CCOCC3)cc2)S1)c1ccccc1` [Compound 33]: the “anti-cancer activity (in words)” value in the data set with NSCLC cell line H460 (H460 and H460TaxR) was “weak anti-cancer effects”. Besides, the half-maximal effective concentration (EC50) in data set [2] was more than 100 µM. Moreover, the “aqueous solubility (in words)” value in data set [1] was “significantly better”.

Regarding `O=C1N=C(Nc2ccccc2)S/C1=C/c1ccc(N2CCNCC2)cc1` [Compound 5], the “anti-cancer activity (in words)” value in the data set on NSCLC cell line H460 (H460 and H460TaxR) is “reduced anticancer activity”. For the same compound, the EC50 in data set [2] is more than 100 µM. For the same compound, the “aqueous solubility (in words)” value in data set [1] is listed as “largest improvement in aqueous solubility”.

With `CCN(CC)c1ccc(/C=C2/SC(N(C)c3ccccc3)=NC2=O)cc1` [Compound 32], the “cytoselective anti-cancer effects” value with NSCLC cell line H460 was “potent cytoselective anti-cancer activity”. The EC50 in data set [2] is more than 100 µM. For the same compound, the “aqueous solubility (in words)” value in data set [1] is on record as “did not improve solubility”.

In the case of `CN(C)c1ccc(/C=C2/SC(=Nc3ccccc3Cl)NC2=O)cc1` [Compound 11], the “cytoselective anti-cancer effects” value in the data set with NSCLC cell line H460 is “good cytoselective anti-cancer effects”.

Take `CCN(CC)c1ccc(/C=C2/SC(Nc3ccccc3C)=NC2=O)cc1` [Compound 22]: the “cytoselective anti-cancer effects” value in the data set on NSCLC cell line H460 is “good cytoselective anti-cancer effects”.

With `CN(C)c1ccc(/C=C2/SC(N(c3ccccc3)c3ccccc3)=NC2=O)cc1` [Compound 26], the EC50 in data set [2] was more than 100 µM.

For the compound `O=C1N=C(Nc2ccccc2)S/C1=C/c1ccc(N2CCOCC2)cc1` [Compound 3], the EC50 in data set [2] was more than 100 µM.

On to `CCN(CC)c1ccc(/C=C2/SC(N(c3ccccc3)c3ccccc3)=NC2=O)cc1` [Compound 27], for which the concentration giving a half-maximal response (EC50) in data set [2] was more than 100 µM.

As for `CN1CCN(c2ccc(/C=C3/SC(N(C)c4ccccc4)=NC3=O)cc2)CC1` [Compound 34], in the data set with NSCLC cell line H460 (H460 and H460TaxR), the “anti-cancer activity (in words)” value is “weak anti-cancer effects”.

For `Cc1ccccc1/N=C1\NC(=O)/C(=C\c2ccc(N(C)C)cc2)S1` [Compound 21], the “cytoselective anti-cancer effects” value with NSCLC cell line H460 is “good cytoselective anti-cancer effects”.

`CCN(CC)c1ccc(/C=C2/SC(Nc3ccccc3)=NC2=O)cc1` [Compound 2]: in the data set with NSCLC cell line H460, the “cytoselective anti-cancer effects” value is listed as “good cytoselective anti-cancer effects”. Moreover, the EC50 in data set [2] was more than 100 µM.

Turning to `CN(C1=NC(=O)/C(=C\c2ccc(N3CCNCC3)cc2)S1)c1ccccc1` [Compound 35], the “anti-cancer activity (in words)” value in the data set on NSCLC cell line H460 (H460 and H460TaxR) is “weak anti-cancer effects”.

`CN(C)c1ccc(/C=C2/SC(=Nc3ccccc3)NC2=O)cc1` [Compound 1]: the “cytoselective anti-cancer effects” value with NSCLC cell line H460 is listed as “good cytoselective anti-cancer effects”. Also, the concentration giving a half-maximal response (EC50) in data set [2] is more than 100 µM.

In the case of `Cc1ccccc1NC1=NC(=O)/C(=C\c2ccc(N3CCNCC3)cc2)S1` [Compound 25], the “anti-cancer activity (in words)” value in the data set with NSCLC cell line H460 (H460 and H460TaxR) is given as “reduced anticancer activity”. Moreover, in data set [1], the “aqueous solubility (in words)” value is “largest improvement in aqueous solubility”.

`CN1CCN(c2ccc(/C=C3/SC(Nc4ccccc4)=NC3=O)cc2)CC1` [Compound 4]: the “cytoselective anti-cancer effects” value in the data set with NSCLC cell line H460 is on record as “good cytoselective anti-cancer effects”.

On to `O=C1N=C(Nc2ccc(O)cc2)S/C1=C/c1ccc(N2CCNCC2)cc1` [Compound 10], for which, in the data set with NSCLC cell line H460 (H460 and H460TaxR), the “anti-cancer activity (in words)” value is “reduced anticancer activity”. Besides, the “aqueous solubility (in words)” value in data set [1] was “largest improvement in aqueous solubility”.

Consider `CCN(CC)c1ccc(/C=C2/SC(Nc3ccccc3Cl)=NC2=O)cc1` [Compound 12], for which the “cytoselective anti-cancer effects” value with NSCLC cell line H460 is “good cytoselective anti-cancer effects”.

The values above are taken from article PMC5586103 (Bioorganic & medicinal chemistry letters, 2015).
